Source: ChEMBL document CHEMBL1153287, “First small molecular inhibitors of T. brucei dolicholphosphate mannose synthase (DPMS), a validated drug target in African sleeping sickness” (Bioorg Med Chem Lett, 2009)
pEC50: −log10 of the molar value. The source made the active and inactive calls. No cut-off for these calls is given here.

How the values were obtained:
[1] = system: Trypanosoma brucei; experiment: Inhibition of Trypanosoma brucei DPMS expressed in Escherichia coli assessed as residual enzyme activity at 1 mM relative to untreated control
Procedure, shortened: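 Recombinant full-length membrane-bound T. brucei DPMS in E. coli membranes (70 ng/ml total protein). Buffer: 50 mM Na–Hepes pH 7.4, 25 mM KCl, 5 mM MgCl2, 5 mM MnCl2, 0.1% n-octyl-glucopyranoside. Substrates: dehydrofarnesol-phosphate and GDP-[3H]Man. Inhibitor at 1 mM; 10 min at 30 °C. Lipids extracted in CHCl3:MeOH, butanol phase counted. Activity relative to a no-inhibitor control.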

[2] = system: Trypanosoma brucei; experiment: Inhibition of glycosylphosphatidylinositol anchor biosynthesis in Trypanosoma brucei 117 cell-free system assessed as reduction of ethanolamine-P-Manalpha1-2Manalpha1-6Manalpha1-4GlcNH2-PI formation; assay type: functional
Procedure, shortened: (§1)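 Cell-free GPI synthesis using bloodstream T. brucei variant 117 membranes, 1 × 10^7 cell equivalents per assay. Membranes washed in Hepes pH 7.4/KCl/MgCl2 buffer with TLCK and leupeptin. Reaction in buffer with MnCl2, tunicamycin and dithiothreitol. Labelled with GDP-[3H]Man plus 1 mM UDP-GlcNAc. Inhibitor in DMSO, 1 mM final.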

[3] = system: Trypanosoma brucei; experiment: Inhibition of glycosylphosphatidylinositol anchor biosynthesis in Trypanosoma brucei 117 cell-free system assessed as reduction of Manalpha1-2Manalpha1-6Manalpha1-4GlcNH2-PI formation; assay type: functional; procedure, shortened: as §1
[4] = system: Trypanosoma brucei; experiment: Antitrypanosomal activity against Trypanosoma brucei 427; assay type: functional; conditions: read-out: ED50 (the source's name)
Procedure, shortened: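 Bloodstream-form T. brucei strain 427 in culture; viability read by Alamar Blue; ED50 in μM; each experiment run at least in duplicate.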

[5] = system: Trypanosoma brucei; experiment: Inhibition of Trypanosoma brucei 117 DPMS-mediated glycosylphosphatidylinositol anchor biosynthesis assessed as reduction of dolicholphosphate-mannose formation; procedure, shortened: as §1
[6] = system: Trypanosoma brucei; experiment: Inhibition of glycosylphosphatidylinositol anchor biosynthesis in Trypanosoma brucei 117 cell-free system assessed as reduction of Manalpha1-6Manalpha1-4GlcNH2-PI formation formation; assay type: functional; procedure, shortened: as §1
[7] = Cytotoxicity against human HeLa cells by alamar blue assay; assay type: cell-based; conditions: read-out: ED50 (the source's name)
Procedure, shortened: (§2)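 HeLa cells treated at 0.1 and 1.0 mM final; viability by Alamar Blue; inhibition expressed relative to a DMSO-only control.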

[8] = system: Trypanosoma brucei; experiment: Inhibition of glycosylphosphatidylinositol anchor biosynthesis in Trypanosoma brucei 117 cell-free system assessed as reduction of Manalpha1-4GlcNH2-PI formation; assay type: functional; procedure, shortened: as §1
[9] = system: Trypanosoma brucei; experiment: Inhibition of glycosylphosphatidylinositol anchor biosynthesis in Trypanosoma brucei 117 cell-free system assessed as reduction of Manalpha1-2Manalpha1-6Manalpha1-4GlcNH2-(acyl)PI formation; assay type: functional; procedure, shortened: as §1
[10] = Cytotoxicity against human HeLa cells assessed as growth inhibition at 1 mM by alamar blue assay; assay type: cell-based; procedure, shortened: as §2

Activity [1] [%]	pEC50 [4]	inhibition [5]	Structure (SMILES)	inhibition [2]	inhibition [3]	inhibition [6]	CC50 [7] [µM]	inhibition [8]	inhibition [9]	inhibition at 1000 µM [10] [%]
20	3.31	Active	O=C(O)CN1C(=O)/C(=C/c2ccc(OCc3ccccc3)c(OCc3ccccc3)c2)SC1=S	Active	Active	Active	> 1000	Active	Active	–
42	3.63	–	O=C(O)CN1C(=O)/C(=C/c2ccccc2)SC1=S	–	–	–	> 1000	–	–	–
23	3.97	inactive	O=C(O)CN1C(=O)/C(=C/c2ccccc2O)SC1=S	Active	Active	Active	> 1000	Active	Active	–
10	3.47	inactive	O=C(O)CN1C(=O)/C(=C/c2ccc(OCc3ccccc3)cc2)SC1=S	Active	Active	Active	> 1000	Active	Active	20
73	3.61	–	N#Cc1ccc(/C=C2\SC(=S)N(CC(=O)O)C2=O)cc1	–	–	–	–	–	–	–
94	< 3.00	–	C#Cc1ccc(/C=C2\SC(=S)N(CC(=O)O)C2=O)cc1	–	–	–	–	–	–	20
70	3.37	Active	O=C(O)CN1C(=O)/C(=C/c2ccc(O)cc2)SC1=S	Active	Active	Active	> 1000	Active	Active	–
90	3.46	–	O=C(O)CN1C(=O)/C(=C/c2cccc(O)c2)SC1=S	–	–	–	–	–	–	–
23	4.02	–	O=C(O)CN1C(=O)/C(=C/c2cccc(OCc3ccccc3)c2)SC1=S	–	–	–	> 1000	–	–	–
86	3.40	–	O=C(O)CN1C(=O)/C(=C/c2ccc(Cl)cc2)SC1=S	–	–	–	–	–	–	–
